# Assay results from ChEMBL document CHEMBL2331169, “Search for α3β₂/₃γ2 subtype selective ligands that are stable on human liver microsomes” (Bioorg Med Chem, 2013).
# Activity calls are given as the source filed them. No cut-off for these calls is given here.
# Columns and labels:
# [1] = Metabolic stability in human liver microsomes assessed as compound remaining at 1 uM measured at 60 mins by LC-MS/MS analysis relative to control; type: ADME, Microsome; conditions: liver microsomes, read-out: Stability
# How it was run: (§1)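 Pooled human liver microsomes (150 donors, 0.5 mg protein/ml) with 2.5 mM NADPH and 3.3 mM MgCl2 in 100 mM phosphate pH 7.4, 0.1% DMSO final, 37 °C, reaction started with microsomes. Aliquots quenched in cold acetonitrile with internal standard; LC-MS/MS in positive-ion ESI MRM mode. Percent remaining is analyte/internal-standard peak-area ratio versus 0 min ×100; duplicates.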
# [2] = molecular target: T1, GABA A receptor alpha-2/beta-2/gamma-2 (Rattus norvegicus) (UniProt P18508+P23576+P63138); test: Agonist activity at rat GABAA alpha2beta3gamma2 receptor expressed in Xenopus oocytes assessed as stimulation of GABA-induced chloride current at 1 uM incubated 30 secs prior to GABA induction measured after 15 mins by two-electrode voltage clamp assay relative to control; type: cell-based; conditions: Oocyte
# How it was run: (§2)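 Rat GABAA β3 and γ2 cDNAs plus α1, α2, α3 or α5 cDNA injected into Xenopus oocytes; follicle layers removed 36 h later. Two-electrode recording with […]-filled electrodes; oocytes perfused with Ringer (90 mM NaCl, 5 mM HEPES pH 7.4, 1 mM MgCl2, KCl, CaCl2) switched to GABA at EC3 with drug (0.1% DMSO final). Mean ± SEM, 3–4 oocytes, ≥2 batches.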
# [3] = molecular target: Gamma-aminobutyric acid receptor subunit alpha-3 (Rattus norvegicus) (UniProt P20236); test: Agonist activity at rat GABAA alpha3beta3gamma2 receptor expressed in Xenopus oocytes assessed as stimulation of GABA-induced chloride current at 1 uM incubated 30 secs prior to GABA induction measured after 15 mins by two-electrode voltage clamp assay relative to control; type: cell-based; conditions: Oocyte; how it was run: as §2
# [4] = molecular target: T2, GABA-A receptor; alpha-1/beta-2/gamma-2 (Rattus norvegicus) (UniProt P18508+P62813+P63138); test: Agonist activity at rat GABAA alpha1beta3gamma2 receptor expressed in Xenopus oocytes assessed as stimulation of GABA-induced chloride current at 1 uM incubated 30 secs prior to GABA induction measured after 15 mins by two-electrode voltage clamp assay relative to control; type: cell-based; conditions: Oocyte; how it was run: as §2
# [5] = molecular target: T1, GABA A receptor alpha-2/beta-2/gamma-2 (Rattus norvegicus); test: Agonist activity at rat GABAA alpha2beta3gamma2 receptor expressed in Xenopus oocytes assessed as stimulation of GABA-induced chloride current at 100 nM incubated 30 secs prior to GABA induction measured after 15 mins by two-electrode voltage clamp assay relative to control; type: cell-based; conditions: Oocyte; how it was run: as §2
# [6] = (§3) Metabolic stability in heat inactivated human liver microsomes assessed as compound remaining at 1 uM measured at 60 mins by LC-MS/MS analysis relative to control; type: ADME, Microsome; conditions: heat-inactivated liver microsomes, read-out: Stability
# How it was run: (§4)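 Control incubation with heat-inactivated human liver microsomes (0.5 mg protein/ml) in 100 mM phosphate pH 7.4, 37 °C, sampled at 0 and 60 min. Samples quenched in acetonitrile with internal standard and analysed by LC-MS/MS. Percent remaining is the peak-area ratio relative to 0 min ×100; duplicates.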
# [7] = Metabolic stability in human liver microsomes assessed as compound remaining at 1 uM measured at 30 mins by LC-MS/MS analysis relative to control; type: ADME, Microsome; conditions: liver microsomes, read-out: Stability; how it was run: as §1
# [8] = Metabolic stability in heat inactivated human liver microsomes assessed as compound remaining at 10 uM measured at 60 mins by LC-MS/MS analysis relative to control; type: ADME, Microsome; conditions: read-out: Stability; how it was run: as §4
# [9] = Metabolic stability in human liver microsomes assessed as compound remaining at 1 uM measured at 15 mins by LC-MS/MS analysis relative to control; type: ADME, Microsome; conditions: read-out: Stability; how it was run: as §1
# [10] = molecular target: T3, GABA A receptor alpha-5/beta-3/gamma-2 (Rattus norvegicus) (UniProt P18508+P19969+P63079); test: Agonist activity at rat GABAA alpha5beta3gamma2 receptor expressed in Xenopus oocytes assessed as stimulation of GABA-induced chloride current at 100 nM incubated 30 secs prior to GABA induction measured after 15 mins by two-electrode voltage clamp assay relative to control; type: cell-based; conditions: Oocyte; how it was run: as §2
# [11] = Metabolic stability in human liver microsomes assessed as compound remaining at 10 uM measured at 15 mins by LC-MS/MS analysis relative to control; type: ADME, Microsome; conditions: read-out: Stability; how it was run: as §1
# [12] = Metabolic stability in human liver microsomes assessed as compound remaining at 10 uM measured at 30 mins by LC-MS/MS analysis relative to control; type: ADME, Microsome; conditions: read-out: Stability; how it was run: as §1
# [13] = molecular target: T2, GABA-A receptor; alpha-1/beta-2/gamma-2 (Rattus norvegicus); test: Agonist activity at rat GABAA alpha1beta3gamma2 receptor expressed in Xenopus oocytes assessed as stimulation of GABA-induced chloride current at 100 nM incubated 30 secs prior to GABA induction measured after 15 mins by two-electrode voltage clamp assay relative to control; type: cell-based; conditions: Oocyte; how it was run: as §2
# [14] = Metabolic stability in human liver microsomes assessed as compound remaining at 10 uM measured at 60 mins by LC-MS/MS analysis relative to control; type: ADME, Microsome; conditions: read-out: Stability; how it was run: as §1
# [15] = molecular target: T3, GABA A receptor alpha-5/beta-3/gamma-2 (Rattus norvegicus); test: Agonist activity at rat GABAA alpha5beta3gamma2 receptor expressed in Xenopus oocytes assessed as stimulation of GABA-induced chloride current at 1 uM incubated 30 secs prior to GABA induction measured after 15 mins by two-electrode voltage clamp assay relative to control; type: cell-based; conditions: Oocyte; how it was run: as §2
# [16] = molecular target: Gamma-aminobutyric acid receptor subunit alpha-3 (Rattus norvegicus) (UniProt P20236); test: Agonist activity at rat GABAA alpha3beta3gamma2 receptor expressed in Xenopus oocytes assessed as stimulation of GABA-induced chloride current at 100 nM incubated 30 secs prior to GABA induction measured after 15 mins by two-electrode voltage clamp assay relative to control; type: cell-based; conditions: Oocyte; how it was run: as §2
# [17] = system: Rattus norvegicus; test: Anxiolytic activity in rat assessed as increase in time spent in lighted area at 3 mg/kg, ip administered 20 mins prior to testing measured for 30 mins by light/dark cycle test relative to vehicle-treated control; type: functional, organism-based; design: dose 3 mg/kg
# [18] = system: Rattus norvegicus; test: Sedative activity in rat assessed as reduction of D-amphetamine sulfate-induced locomotion at 3 mg/kg, ip administered 20 mins prior to testing measured for 90 mins relative to vehicle-treated control; type: functional, organism-based; design: dose 3 mg/kg
# How it was run: (§5)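 Rats kept ≥10 days on a reversed light/dark cycle. Drug or saline (2 ml/kg) given i.p. 20 min before an open-field arena; spontaneous x–y locomotion recorded 30 min by beam breaks. D-amphetamine sulfate 0.5 mg/kg i.p. then given, and locomotion recorded a further 90 min.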
# [19] = system: Rattus norvegicus; test: Anxiolytic activity in rat assessed as increase in time spent in lighted area at 10 to 100 mg/kg, ip administered 20 mins prior to testing measured for 30 mins by light/dark cycle test relative to vehicle-treated control; type: functional, organism-based
# [20] = system: Liver microsomes; test: as §3; type: ADME, Microsome; conditions: microsomes, 1 h, 1 µM; how it was run: as §4
# [21] = system: Rattus norvegicus; test: Sedative activity in rat assessed as reduction of D-amphetamine sulfate-induced locomotion at 10 to 100 mg/kg, ip administered 20 mins prior to testing measured for 90 mins relative to vehicle-treated control; type: functional, organism-based; how it was run: as §5
# Sequence of Gamma-aminobutyric acid receptor subunit alpha-3 (Rattus norvegicus) (P20236 whole entry): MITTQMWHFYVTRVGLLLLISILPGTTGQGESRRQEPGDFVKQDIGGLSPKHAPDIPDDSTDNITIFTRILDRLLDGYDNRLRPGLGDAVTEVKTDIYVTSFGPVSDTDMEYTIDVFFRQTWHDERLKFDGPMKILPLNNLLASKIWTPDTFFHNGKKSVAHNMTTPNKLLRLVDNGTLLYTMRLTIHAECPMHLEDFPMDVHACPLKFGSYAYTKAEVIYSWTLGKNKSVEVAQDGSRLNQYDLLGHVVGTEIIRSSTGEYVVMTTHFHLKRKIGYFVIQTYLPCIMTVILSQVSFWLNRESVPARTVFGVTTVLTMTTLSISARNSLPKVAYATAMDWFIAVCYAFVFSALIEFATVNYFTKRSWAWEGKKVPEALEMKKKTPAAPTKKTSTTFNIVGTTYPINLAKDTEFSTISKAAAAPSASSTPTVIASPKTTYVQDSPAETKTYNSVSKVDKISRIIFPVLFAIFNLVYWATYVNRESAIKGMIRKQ
Compound,"remaining at 1 h, 1 µM [1] [%]",Activity [2] [%],Activity [3] [%],Activity [4] [%],Activity [5] [%],"remaining at 1 h, 1 µM [6] [%]","remaining at 0.5 h, 1 µM [7] [%]","remaining at 1 h, 10 µM [8] [%]","remaining at 0.25 h, 1 µM [9] [%]",Activity [10] [%],"remaining at 0.25 h, 10 µM [11] [%]","remaining at 0.5 h, 10 µM [12] [%]",Activity [13] [%],"remaining at 1 h, 10 µM [14] [%]",Activity [15] [%],Activity [16] [%],also measured
C#Cc1ccc2c(c1)C(c1ccccn1)=NCc1c(-c3nc(C(C)C)no3)ncn1-2,89.5,236,375,178,139,113,98.7,91.7,97.8,130,106,99.3,117,95.1,252,143,
CN1C(=O)CN=C(c2ccccc2)c2cc(Cl)ccc21,,,,,,,,,,,,,,,,,Activity [17]: Active; Activity [18]: Active
C#Cc1ccc2c(c1)C(c1ccccn1)=NCc1c(C(=O)OCC)ncn1-2,80.2,,,,,93.8,95.6,95.4,106,,103,90.4,,76.1,,,
C#Cc1ccc2c(c1)C(c1ccccc1)=NCc1c(C(=O)OCC)ncn1-2,1.5,,,,,107,11.2,102,41.4,,47.6,13.9,,1.7,,,
C#Cc1ccc2c(c1)C(c1ccccc1F)=NCc1c(C(=O)NC)ncn1-2,92.3,287,485,201,241,116,95.9,108,97.3,326,96.8,103,152,103,361,349,
C#Cc1ccc2c(c1)C(c1ccccc1F)=NCc1c(C(=O)OCC)ncn1-2,0.3,,,,,102,2.2,110,13.5,,20,3.6,,0.6,,,
C#Cc1ccc2c(c1)C(c1ccccc1)=NCc1c(-c3nc(C(C)C)no3)ncn1-2,90.8,281,381,150,160,,110,119,100,175,109,108,107,96.6,291,195,Activity [19]: Active; Stability [20]: 137.5%; Activity [21]: inactive
C#Cc1ccc2c(c1)C(c1ccccc1)=NCc1c(C(=O)NC)ncn1-2,5.2,287,831,192,211,114,37.5,114,87.3,257,107,104,132,82.8,307,412,
C#Cc1ccc2c(c1)C(c1ccccc1F)=NCc1c(-c3nc(C(C)C)no3)ncn1-2,,225,460,234,154,,,,,239,,,140,,331,226,
C#Cc1ccc2c(c1)C(c1ccccn1)=NCc1c(C(=O)O)ncn1-2,110,,,,,97,105,88.3,102,,91.4,86.1,,85.9,,,
C#Cc1ccc2c(c1)C(c1ccccc1)=NCc1c(C(=O)O)ncn1-2,111,,,,,106,110,97.2,108,,95.3,94.8,,94.8,,,
